Experimental findings from ChEMBL document CHEMBL3352573 (Bioorg Med Chem, 2014) are described below.

Sequence of Melanocortin receptor 4 (P32245 whole entry): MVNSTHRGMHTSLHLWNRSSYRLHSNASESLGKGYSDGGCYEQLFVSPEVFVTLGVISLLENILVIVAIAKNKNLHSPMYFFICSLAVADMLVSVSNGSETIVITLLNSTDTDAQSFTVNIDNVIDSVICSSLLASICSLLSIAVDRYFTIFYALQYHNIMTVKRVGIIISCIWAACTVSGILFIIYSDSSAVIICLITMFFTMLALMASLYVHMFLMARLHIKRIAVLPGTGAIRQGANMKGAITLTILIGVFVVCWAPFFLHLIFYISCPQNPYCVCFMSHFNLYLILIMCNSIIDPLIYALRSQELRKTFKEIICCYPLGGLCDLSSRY

One data set deals with Melanocortin receptor 4 (Homo sapiens, UniProt P32245). As to the kind of experiment: Displacement of Eu-DTPA-NDP-a-MSH chelate from human melanocortin-4 receptor expressed in HEK293 cells after 1 hr by competitive DELFIA assay. In kind it is cell-based. Summed up:
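HEK293 cells stably carrying hMC4R (pcDNA3.1) were grown in DMEM plus 10% FBS, seeded at 12,000 cells/well and cultured 3 days. Whole cells were competed with unlabeled ligand against 10 nM (final) Eu-DTPA-NDP-α-MSH in binding medium (DMEM, 1 mM 1,10-phenanthroline, bacitracin, leupeptin, 0.3% BSA) for 1 h at 37 °C, in quadruplicate. EC50 and Hill slope came from variable-slope sigmoidal fits.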
As a reminder, the EC50 is the concentration needed to bring the measured effect to its halfway point. A higher EC50 goes with lower potency in that assay. In turn, `CCCC[C@H](NC(=O)CNC(=O)[C@@H]1CCCN1C(=O)CNC(=O)[C@@H]1CCCN1C(=O)CNC(=O)[C@@H]1CCCN1C(=O)CNC(=O)[C@@H]1CCCN1C(=O)CNC(=O)[C@@H]1CCCN1C(=O)CNC(=O)[C@@H]1CCCN1C(=O)CNC(=O)[C@@H]1CCCN1C(=O)CNC(=O)[C@@H]1CCCN1C(=O)CNC(=O)[C@@H]1CCCN1C(=O)[C@H](Cc1c[nH]c2ccccc12)NC(=O)[C@H](CCCNC(=N)N)NC(=O)[C@@H](Cc1ccccc1)NC(=O)[C@H](Cc1cnc[nH]1)NC(=O)[C@H](CCC(=O)O)NC(=O)[C@H](CCCC)NC(=O)[C@H](CO)NC(C)=O)C(=O)N[C@H]1CC(=O)NCCCC[C@@H](C(N)=O)NC(=O)[C@H](Cc2c[nH]c3ccccc23)NC(=O)[C@H](CCCNC(=N)N)NC(=O)[C@@H](Cc2ccc3ccccc3c2)NC(=O)[C@H](Cc2cnc[nH]2)NC1=O` gave an EC50 of 2 nM.
Compound `CCCC[C@H](NC(=O)CNC(=O)[C@@H]1CCCN1C(=O)CNC(=O)[C@@H]1CCCN1C(=O)CNC(=O)[C@@H]1CCCN1C(=O)CNC(=O)[C@@H]1CCCN1C(=O)CNC(=O)[C@@H]1CCCN1C(=O)CNC(=O)[C@@H]1CCCN1C(=O)[C@H](Cc1c[nH]c2ccccc12)NC(=O)[C@H](CCCNC(=N)N)NC(=O)[C@@H](Cc1ccccc1)NC(=O)[C@H](Cc1cnc[nH]1)NC(=O)[C@H](CCC(=O)O)NC(=O)[C@H](CCCC)NC(=O)[C@H](CO)NC(C)=O)C(=O)N[C@H]1CC(=O)NCCCC[C@@H](C(N)=O)NC(=O)[C@H](Cc2c[nH]c3ccccc23)NC(=O)[C@H](CCCNC(=N)N)NC(=O)[C@@H](Cc2ccc3ccccc3c2)NC(=O)[C@H](Cc2cnc[nH]2)NC1=O` had an EC50 of 4.1 nM.

System in a further data set: not listed separately
As to the kind of experiment: Retention time of the compound by reverse-phase HPLC method. It counts as physicochemical. In short, it runs like this:
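Analytical reverse-phase HPLC on a C18 column (Jupiter 5U C18 300A), 10–40% acetonitrile with 0.1% TFA linear over 30 min at 1 mL/min, UV detection at 220 and 280 nm.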
On to `CCCC[C@H](NC(=O)CNC(=O)[C@@H]1CCCN1C(=O)CNC(=O)[C@@H]1CCCN1C(=O)CNC(=O)[C@@H]1CCCN1C(=O)CNC(=O)[C@@H]1CCCN1C(=O)CNC(=O)[C@@H]1CCCN1C(=O)CNC(=O)[C@@H]1CCCN1C(=O)CNC(=O)[C@@H]1CCCN1C(=O)CNC(=O)[C@@H]1CCCN1C(=O)CNC(=O)[C@@H]1CCCN1C(C)=O)C(=O)N[C@H]1CC(=O)NCCCC[C@@H](C(N)=O)NC(=O)[C@H](Cc2c[nH]c3ccccc23)NC(=O)[C@H](CCCNC(=N)N)NC(=O)[C@@H](Cc2ccc3ccccc3c2)NC(=O)[C@H](Cc2cnc[nH]2)NC1=O`, for which the Retention_time was determined as 11.9 min.
Compound `CCCC[C@H](NC(C)=O)C(=O)N[C@H]1CC(=O)NCCCC[C@@H](C(=O)NCCCOCCOCCOCCCNC(=O)COCC(=O)N[C@@H](CCCC)C(=O)N[C@H]2CC(=O)NCCCC[C@@H](C(N)=O)NC(=O)[C@H](Cc3c[nH]c4ccccc34)NC(=O)[C@H](CCCNC(=N)N)NC(=O)[C@@H](Cc3ccc4ccccc4c3)NC(=O)[C@H](Cc3cnc[nH]3)NC2=O)NC(=O)[C@H](Cc2c[nH]c3ccccc23)NC(=O)[C@H](CCCNC(=N)N)NC(=O)[C@@H](Cc2ccc3ccccc3c2)NC(=O)[C@H](Cc2cnc[nH]2)NC1=O` displayed a Retention_time of 14 min.
Compound `CCCC[C@H](NC(=O)CNC(=O)[C@@H]1CCCN1C(=O)CNC(=O)[C@@H]1CCCN1C(=O)CNC(=O)[C@@H]1CCCN1C(=O)CNC(=O)[C@@H]1CCCN1C(=O)CNC(=O)[C@@H]1CCCN1C(=O)CNC(=O)[C@@H]1CCCN1C(=O)CNC(=O)[C@@H]1CCCN1C(=O)CNC(=O)[C@@H]1CCCN1C(=O)CNC(=O)[C@@H]1CCCN1C(=O)[C@H](Cc1c[nH]c2ccccc12)NC(=O)[C@H](CCCNC(=N)N)NC(=O)[C@@H](Cc1ccccc1)NC(=O)[C@H](Cc1cnc[nH]1)NC(=O)[C@H](CCC(=O)O)NC(=O)[C@H](CCCC)NC(=O)[C@H](CO)NC(C)=O)C(=O)N[C@H]1CC(=O)NCCCC[C@@H](C(N)=O)NC(=O)[C@H](Cc2c[nH]c3ccccc23)NC(=O)[C@H](CCCNC(=N)N)NC(=O)[C@@H](Cc2ccc3ccccc3c2)NC(=O)[C@H](Cc2cnc[nH]2)NC1=O` had a Retention_time of 12 min.
In turn, `CCCC[C@H](NC(=O)CNC(=O)[C@@H]1CCCN1C(=O)CNC(=O)[C@@H]1CCCN1C(=O)CNC(=O)[C@@H]1CCCN1C(=O)CNC(=O)[C@@H]1CCCN1C(=O)CNC(=O)[C@@H]1CCCN1C(=O)CNC(=O)[C@@H]1CCCN1C(=O)CNC(=O)[C@@H]1CCCN1C(=O)CNC(=O)[C@@H]1CCCN1C(=O)CNC(=O)[C@@H]1CCCN1C(=O)CNC(=O)[C@@H]1CCCN1C(=O)CNC(=O)[C@@H]1CCCN1C(=O)CNC(=O)[C@@H]1CCCN1C(C)=O)C(=O)N[C@H]1CC(=O)NCCCC[C@@H](C(N)=O)NC(=O)[C@H](Cc2c[nH]c3ccccc23)NC(=O)[C@H](CCCNC(=N)N)NC(=O)[C@@H](Cc2ccc3ccccc3c2)NC(=O)[C@H](Cc2cnc[nH]2)NC1=O` returned a Retention_time of 11.9 min.
The same measure, in the same setting: next, `CCCC[C@H](NC(C)=O)C(=O)N[C@H]1CC(=O)NCCCC[C@@H](C(=O)NCCCOCCOCCOCCCNC(=O)COCC(=O)N2CCC[C@H]2C(=O)NCC(=O)N2CCC[C@H]2C(=O)NCC(=O)N2CCC[C@H]2C(=O)NCC(=O)NCCCOCCOCCOCCCNC(=O)COCC(=O)N[C@@H](CCCC)C(=O)N[C@H]2CC(=O)NCCCC[C@@H](C(N)=O)NC(=O)[C@H](Cc3c[nH]c4ccccc34)NC(=O)[C@H](CCCNC(=N)N)NC(=O)[C@@H](Cc3ccc4ccccc4c3)NC(=O)[C@H](Cc3cnc[nH]3)NC2=O)NC(=O)[C@H](Cc2c[nH]c3ccccc23)NC(=O)[C@H](CCCNC(=N)N)NC(=O)[C@@H](Cc2ccc3ccccc3c2)NC(=O)[C@H](Cc2cnc[nH]2)NC1=O`: 13.6 min; `CCCC[C@H](NC(C)=O)C(=O)N[C@H]1CC(=O)NCCCC[C@@H](C(=O)NCCCOCCOCCOCCCNC(=O)COCC(=O)NCCCOCCOCCOCCCNC(=O)COCC(=O)N[C@@H](CCCC)C(=O)N[C@H]2CC(=O)NCCCC[C@@H](C(N)=O)NC(=O)[C@H](Cc3c[nH]c4ccccc34)NC(=O)[C@H](CCCNC(=N)N)NC(=O)[C@@H](Cc3ccc4ccccc4c3)NC(=O)[C@H](Cc3cnc[nH]3)NC2=O)NC(=O)[C@H](Cc2c[nH]c3ccccc23)NC(=O)[C@H](CCCNC(=N)N)NC(=O)[C@@H](Cc2ccc3ccccc3c2)NC(=O)[C@H](Cc2cnc[nH]2)NC1=O`: 13.9 min; `CCCC[C@H](NC(C)=O)C(=O)N[C@H]1CC(=O)NCCCC[C@@H](C(=O)N2CCC[C@H]2C(=O)NCC(=O)N2CCC[C@H]2C(=O)NCC(=O)N2CCC[C@H]2C(=O)NCC(=O)N2CCC[C@H]2C(=O)NCC(=O)N2CCC[C@H]2C(=O)NCC(=O)N2CCC[C@H]2C(=O)NCC(=O)N2CCC[C@H]2C(=O)NCC(=O)N2CCC[C@H]2C(=O)NCC(=O)N2CCC[C@H]2C(=O)NCC(=O)N2CCC[C@H]2C(=O)NCC(=O)N2CCC[C@H]2C(=O)NCC(=O)N2CCC[C@H]2C(=O)NCC(=O)N[C@@H](CCCC)C(=O)N[C@H]2CC(=O)NCCCC[C@@H](C(N)=O)NC(=O)[C@H](Cc3c[nH]c4ccccc34)NC(=O)[C@H](CCCNC(=N)N)NC(=O)[C@@H](Cc3ccc4ccccc4c3)NC(=O)[C@H](Cc3cnc[nH]3)NC2=O)NC(=O)[C@H](Cc2c[nH]c3ccccc23)NC(=O)[C@H](CCCNC(=N)N)NC(=O)[C@@H](Cc2ccc3ccccc3c2)NC(=O)[C@H](Cc2cnc[nH]2)NC1=O`: 13.1 min.
On the same count and under the same terms, next, `CCCC[C@H](NC(=O)COCC(=O)NCCCOCCOCCOCCCNC(=O)CNC(=O)[C@@H]1CCCN1C(=O)CNC(=O)[C@@H]1CCCN1C(=O)CNC(=O)[C@@H]1CCCN1C(=O)COCC(=O)NCCCOCCOCCOCCCNC(C)=O)C(=O)N[C@H]1CC(=O)NCCCC[C@@H](C(N)=O)NC(=O)[C@H](Cc2c[nH]c3ccccc23)NC(=O)[C@H](CCCNC(=N)N)NC(=O)[C@@H](Cc2ccc3ccccc3c2)NC(=O)[C@H](Cc2cnc[nH]2)NC1=O`: 12.3 min; `CCCC[C@H](NC(=O)CNC(=O)[C@@H]1CCCN1C(=O)CNC(=O)[C@@H]1CCCN1C(=O)CNC(=O)[C@@H]1CCCN1C(=O)CNC(=O)[C@@H]1CCCN1C(=O)CNC(=O)[C@@H]1CCCN1C(=O)CNC(=O)[C@@H]1CCCN1C(=O)[C@H](Cc1c[nH]c2ccccc12)NC(=O)[C@H](CCCNC(=N)N)NC(=O)[C@@H](Cc1ccccc1)NC(=O)[C@H](Cc1cnc[nH]1)NC(=O)[C@H](CCC(=O)O)NC(=O)[C@H](CCCC)NC(=O)[C@H](CO)NC(C)=O)C(=O)N[C@H]1CC(=O)NCCCC[C@@H](C(N)=O)NC(=O)[C@H](Cc2c[nH]c3ccccc23)NC(=O)[C@H](CCCNC(=N)N)NC(=O)[C@@H](Cc2ccc3ccccc3c2)NC(=O)[C@H](Cc2cnc[nH]2)NC1=O`: 12 min; `CCCC[C@H](NC(=O)CNC(=O)[C@@H]1CCCN1C(=O)CNC(=O)[C@@H]1CCCN1C(=O)CNC(=O)[C@@H]1CCCN1C(=O)CNC(=O)[C@@H]1CCCN1C(=O)CNC(=O)[C@@H]1CCCN1C(=O)CNC(=O)[C@@H]1CCCN1C(C)=O)C(=O)N[C@H]1CC(=O)NCCCC[C@@H](C(N)=O)NC(=O)[C@H](Cc2c[nH]c3ccccc23)NC(=O)[C@H](CCCNC(=N)N)NC(=O)[C@@H](Cc2ccc3ccccc3c2)NC(=O)[C@H](Cc2cnc[nH]2)NC1=O`: 11.9 min.
Take `CCCC[C@H](NC(=O)COCC(=O)NCCCOCCOCCOCCCNC(=O)COCC(=O)NCCCOCCOCCOCCCNC(C)=O)C(=O)N[C@H]1CC(=O)NCCCC[C@@H](C(N)=O)NC(=O)[C@H](Cc2c[nH]c3ccccc23)NC(=O)[C@H](CCCNC(=N)N)NC(=O)[C@@H](Cc2ccc3ccccc3c2)NC(=O)[C@H](Cc2cnc[nH]2)NC1=O`: the Retention_time is listed as 12.5 min.
Still for that read-out and setting: next, `CCCC[C@H](NC(=O)COCC(=O)NCCCOCCOCCOCCCNC(C)=O)C(=O)N[C@H]1CC(=O)NCCCC[C@@H](C(N)=O)NC(=O)[C@H](Cc2c[nH]c3ccccc23)NC(=O)[C@H](CCCNC(=N)N)NC(=O)[C@@H](Cc2ccc3ccccc3c2)NC(=O)[C@H](Cc2cnc[nH]2)NC1=O`: 12.5 min; `CCCC[C@H](NC(C)=O)C(=O)N[C@H]1CC(=O)NCCCC[C@@H](C(=O)N2CCC[C@H]2C(=O)NCC(=O)N2CCC[C@H]2C(=O)NCC(=O)N2CCC[C@H]2C(=O)NCC(=O)N2CCC[C@H]2C(=O)NCC(=O)N2CCC[C@H]2C(=O)NCC(=O)N2CCC[C@H]2C(=O)NCC(=O)N2CCC[C@H]2C(=O)NCC(=O)N2CCC[C@H]2C(=O)NCC(=O)N2CCC[C@H]2C(=O)NCC(=O)N[C@@H](CCCC)C(=O)N[C@H]2CC(=O)NCCCC[C@@H](C(N)=O)NC(=O)[C@H](Cc3c[nH]c4ccccc34)NC(=O)[C@H](CCCNC(=N)N)NC(=O)[C@@H](Cc3ccc4ccccc4c3)NC(=O)[C@H](Cc3cnc[nH]3)NC2=O)NC(=O)[C@H](Cc2c[nH]c3ccccc23)NC(=O)[C@H](CCCNC(=N)N)NC(=O)[C@@H](Cc2ccc3ccccc3c2)NC(=O)[C@H](Cc2cnc[nH]2)NC1=O`: 13.2 min.
